Experimental data taken from ChEMBL document CHEMBL4325902, “Design, synthesis and biological evaluation of novel, orally bioavailable pyrimidine-fused heterocycles as influenza PB2 inhibitors” (Eur J Med Chem, 2019).

Legend:
[1] = Half life in human liver microsomes at 1 uM preincubated for 10 mins followed by NADPH addition measured up to 60 mins by LC/MS/MS analysis; assay type: ADME, Microsome
How it was run: (§1)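 Test compound at 1 µM with 0.5 mg/mL liver microsomal protein (CD-1 mouse, SD rat or human) in 100 mM potassium phosphate, pH 7.4. Preincubated 10 min at 37°C, then started with NADPH (1 mM generating system). Sampled at 0–60 min and stopped with cold acetonitrile containing internal standards. Compound loss gave T1/2. A no-NADPH control ran 60 min.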

[2] = Half life in Sprague-Dawley rat liver microsomes at 1 uM preincubated for 10 mins followed by NADPH addition measured up to 60 mins by LC/MS/MS analysis; assay type: ADME, Microsome; how it was run: as §1
[3] = Half life in CD-1 mouse liver microsomes at 1 uM preincubated for 10 mins followed by NADPH addition measured up to 60 mins by LC/MS/MS analysis; assay type: ADME, Microsome; how it was run: as §1
[4] = Cytotoxicity against MDCK cells assessed as reduction in cell viability after 5 days by CCK-8 assay; assay type: cell-based, Canis lupus familiaris; settings: dog
How it was run: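 MDCK cells seeded at 2×10^3 per well and grown overnight at 37°C, 5% CO2. Diluted compound (0.5% DMSO final) added without virus, then 5 days at 37°C. Viability read by CCK-8. CC50 is the concentration cutting viability to 50% of control, from a dose-response fit.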

[5] = Cmax in CD-1 mouse at 1 mg/kg, po; assay type: ADME, organism-based; set-up: dose 1 mg/kg, route oral; settings: in vivo
How it was run: (§2)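 Male CD-1 mice, n=3 per dose, values are cohort means. Cassette PK: 0.5 mg/kg iv and 1 mg/kg po, both in 20% Solutol in water. Reported parameters are clearance, T1/2, Vd, AUC, Cmax, Tmax and %F.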

[6] = Tmax in CD-1 mouse at 1 mg/kg, po; assay type: ADME, organism-based; settings: in vivo; how it was run: as §2
[7] = Volume of distribution in CD-1 mouse at 0.5 mg/kg, iv; assay type: ADME, organism-based; settings: in vivo; how it was run: as §2
[8] = Clearance in CD-1 mouse at 0.5 mg/kg, iv; assay type: ADME, organism-based; settings: in vivo; how it was run: as §2
[9] = AUC in CD-1 mouse at 0.5 mg/kg, iv; assay type: ADME, organism-based; settings: in vivo; how it was run: as §2
[10] = AUC in CD-1 mouse at 1 mg/kg, po; assay type: ADME, organism-based; settings: in vivo; how it was run: as §2
[11] = Oral bioavailability in CD-1 mouse at 1 mg/kg; assay type: ADME, organism-based; settings: in vivo; how it was run: as §2
[12] = Half life in CD-1 mouse at 0.5 mg/kg, iv; assay type: ADME, organism-based; settings: in vivo; how it was run: as §2
[13] = Half life in CD-1 mouse at 1 mg/kg, iv; assay type: ADME, organism-based; settings: in vivo
How it was run: (§3)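 Male CD-1 mice, n=3 per dose, values are cohort means. Dosed 1 mg/kg iv and 10 mg/kg po, each in 20% Solutol in water. Reported parameters are Cl, T1/2, Vd, AUC, Cmax, Tmax and %F.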

[14] = Cmax in CD-1 mouse at 10 mg/kg, po; assay type: ADME, organism-based; set-up: dose 10 mg/kg, route oral; settings: in vivo; how it was run: as §3
[15] = AUC in CD-1 mouse at 10 mg/kg, po; assay type: ADME, organism-based; settings: in vivo; how it was run: as §3
[16] = AUC in CD-1 mouse at 1 mg/kg, iv; assay type: ADME, organism-based; settings: in vivo; how it was run: as §3
[17] = Oral bioavailability in CD-1 mouse at 10 mg/kg; assay type: ADME, organism-based; settings: in vivo; how it was run: as §3
[18] = Tmax in CD-1 mouse at 10 mg/kg, po; assay type: ADME, organism-based; settings: in vivo; how it was run: as §3
[19] = Clearance in CD-1 mouse at 1 mg/kg, iv; assay type: ADME, organism-based; settings: in vivo; how it was run: as §3
[20] = Volume of distribution in CD-1 mouse at 1 mg/kg, iv; assay type: ADME, organism-based; settings: in vivo; how it was run: as §3

O=C(O)[C@H]1C2CCC(CC2)[C@@H]1Nc1nc(-c2n[nH]c3ncc(F)cc23)nc2ccsc12
half-life at 1 µM [1]: 1.28 h | half-life at 1 µM [2]: 1.22 h | half-life at 1 µM [3]: 0.683 h | CC50 at 120 h [4]: 0.2 µM

O=C(O)[C@H]1C2CCC(CC2)[C@@H]1Nc1nc(-c2c[nH]c3ncc(F)cc23)nc2scnc12
CC50 at 120 h [4]: 1.5 µM

N#Cc1csc2c(N[C@H]3C4CCC(CC4)[C@@H]3C(=O)O)nc(-c3c[nH]c4ncc(F)cc34)nc12
CC50 at 120 h [4]: 0.7 µM

O=C(O)[C@H]1C2CCC(CC2)[C@@H]1Nc1nc(-n2ccc3ncc(F)cc32)ncc1F
CC50 at 120 h [4]: 1.1 µM

Cn1cc(F)c2c(N[C@H]3C4CCC(CC4)[C@@H]3C(=O)O)nc(-c3c[nH]c4ncc(F)cc34)nc21
CC50 at 120 h [4]: 0.6 µM

O=C(O)[C@H]1C2CCC(CC2)[C@@H]1Nc1nc(-c2c[nH]c3ncc(F)cc23)nc2cccc(F)c12
CC50 at 120 h [4]: 1.8 µM

O=C(O)[C@H]1C2CCC(CC2)[C@@H]1Nc1nc(-c2c[nH]c3ncc(F)cc23)nc2ccsc12
Cmax [5]: 172 nM | Tmax [6]: 0.4 h | Vd [7]: 2.4 L/kg | clearance [8]: 18.9 mL/min/kg | AUC [9]: 1.01 µM·h | AUC [10]: 0.69 µM·h | bioavailability [11]: 37% | half-life at 1 µM [1]: 0.828 h | half-life [12]: 2 h | half-life at 1 µM [2]: 0.87 h | half-life at 1 µM [3]: 0.808 h | CC50 at 120 h [4]: 1.5 µM

O=C(O)[C@H]1C2CCC(CC2)[C@@H]1Nc1nc(-c2c[nH]c3ncc(F)cc23)nc2ccoc12
CC50 at 120 h [4]: 6.2 µM

O=C(O)[C@H]1C2CCC(CC2)[C@@H]1Nc1nc(-c2c[nH]c3ncc(F)cc23)nc2c1CSC2
CC50 at 120 h [4]: 4.4 µM

O=C(O)[C@H]1C2CCC(CC2)[C@@H]1Nc1nc(-c2c[nH]c3ncc(F)cc23)nc2c1CCC2
CC50 at 120 h [4]: 10 µM

O=C(O)[C@H]1C2CCC(CC2)[C@@H]1Nc1nc(-c2c[nH]c3ncc(F)cc23)nc2c1CCS2
CC50 at 120 h [4]: 5.6 µM

O=C(O)[C@H]1C2CCC(CC2)[C@@H]1Nc1nc(-c2n[nH]c3ncc(F)cc23)nc2c1SCC2
half-life [13]: 3 h | Cmax [14]: 32600 nM | AUC [15]: 152 µM·h | half-life at 1 µM [1]: > 2.42 h | AUC [16]: 28.7 µM·h | half-life at 1 µM [2]: > 2.42 h | half-life at 1 µM [3]: 1.71 h | bioavailability [17]: 57% | Tmax [18]: 0.67 h | clearance [19]: 1.3 mL/min/kg | CC50 at 120 h [4]: 4.9 µM | Vd [20]: 0.2 L/kg

O=C(O)[C@H]1C2CCC(CC2)[C@@H]1Nc1nc(-c2c[nH]c3ccc(F)cc23)ncc1F
CC50 at 120 h [4]: 10 µM

O=C(O)[C@H]1C2CCC(CC2)[C@@H]1Nc1nc(-c2c[nH]c3ncc(F)cc23)nc2cccnc12
CC50 at 120 h [4]: 7 µM

O=C(O)[C@H]1C2CCC(CC2)[C@@H]1Nc1nc(-c2c[nH]c3ncc(F)cc23)nc2c1CS(=O)(=O)C2
CC50 at 120 h [4]: > 50 µM

Cc1cnc2c(N[C@H]3C4CCC(CC4)[C@@H]3C(=O)O)nc(-c3c[nH]c4ncc(F)cc34)nc2c1
CC50 at 120 h [4]: 4.9 µM

O=C(O)[C@H]1C2CCC(CC2)[C@@H]1Nc1nc(-c2c[nH]c3ncc(F)cc23)nc2cc(F)cnc12
CC50 at 120 h [4]: 1.4 µM

O=C(O)[C@H]1C2CCC(CC2)[C@@H]1Nc1nc(-c2c[nH]c3ncc(F)cc23)nc2c1CCCC2
CC50 at 120 h [4]: > 50 µM

O=C(O)[C@H]1C2CCC(CC2)[C@@H]1Nc1nc(-c2c[nH]c3ncc(F)cc23)nc2[nH]ccc12
CC50 at 120 h [4]: 15 µM

Cc1cccc2nc(-c3c[nH]c4ncc(F)cc34)nc(N[C@H]3C4CCC(CC4)[C@@H]3C(=O)O)c12
CC50 at 120 h [4]: 4.7 µM

O=C(O)[C@H]1C2CCC(CC2)[C@@H]1Nc1nc(-c2c[nH]c3ncc(F)cc23)nc2c1S(=O)(=O)CC2
CC50 at 120 h [4]: > 50 µM

O=C(O)[C@H]1C2CCC(CC2)[C@@H]1N1CCOc2cnc(-c3c[nH]c4ncc(F)cc34)nc21
CC50 at 120 h [4]: > 50 µM

O=C(O)[C@H]1C2CCC(CC2)[C@@H]1Nc1nc(-c2c[nH]c3ncc(F)cc23)nc2cscc12
Cmax [5]: 29.2 nM | Tmax [6]: 0.33 h | Vd [7]: 5.7 L/kg | clearance [8]: 73.7 mL/min/kg | AUC [9]: 0.252 µM·h | AUC [10]: 0.0488 µM·h | bioavailability [11]: 10% | half-life [12]: 1.3 h | CC50 at 120 h [4]: > 50 µM

Cc1cccc2nc(N[C@H]3C4CCC(CC4)[C@@H]3C(=O)O)nc(-c3c[nH]c4ncc(F)cc34)c12
CC50 at 120 h [4]: 2.1 µM

O=C(O)[C@H]1C2CCC(CC2)[C@@H]1n1ccc2cnc(-c3c[nH]c4ncc(F)cc34)nc21
CC50 at 120 h [4]: 4 µM

O=C(O)[C@H]1C2CCC(CC2)[C@@H]1Nc1nc(-c2c[nH]c3ncc(F)cc23)nc2cc(C(F)F)sc12
CC50 at 120 h [4]: 3.3 µM

O=C(O)[C@H]1C2CCC(CC2)[C@@H]1Nc1nc(-c2c[nH]c3ncc(F)cc23)nc2nccnc12
CC50 at 120 h [4]: 46 µM

O=C(O)[C@H]1C2CCC(CC2)[C@@H]1Nc1nc(-c2c[nH]c3ncc(F)cc23)nc2sccc12
Cmax [5]: 509 nM | Tmax [6]: 0.83 h | AUC [10]: 1.35 µM·h | half-life at 1 µM [1]: 1.74 h | half-life at 1 µM [2]: 1.52 h | half-life at 1 µM [3]: 1.02 h | CC50 at 120 h [4]: 0.6 µM

O=C(O)[C@H]1C2CCC(CC2)[C@@H]1Nc1nc(-c2c[nH]c3ncc(F)cc23)nc2c1SCC2
half-life [13]: 2.3 h | Cmax [14]: 15000 nM | AUC [15]: 19.5 µM·h | half-life at 1 µM [1]: 1.66 h | AUC [16]: 2.79 µM·h | half-life at 1 µM [2]: 1.92 h | half-life at 1 µM [3]: 0.855 h | bioavailability [17]: 71% | Tmax [18]: 0.25 h | clearance [19]: 13.8 mL/min/kg | CC50 at 120 h [4]: 4.5 µM | Vd [20]: 2.3 L/kg

N#Cc1cn([C@H]2C3CCC(CC3)[C@@H]2C(=O)O)c2nc(-c3c[nH]c4ncc(F)cc34)ncc12
CC50 at 120 h [4]: 5.4 µM

O=C(O)[C@H]1C2CCC(CC2)[C@@H]1n1cnc2cnc(-c3c[nH]c4ncc(F)cc34)nc21
CC50 at 120 h [4]: 21.7 µM

O=C(O)[C@H]1C2CCC(CC2)[C@@H]1Nc1nc(-c2n[nH]c3ncc(F)cc23)nc2sccc12
half-life at 1 µM [1]: 1.18 h | half-life at 1 µM [2]: 1.08 h | half-life at 1 µM [3]: 0.55 h | CC50 at 120 h [4]: 2.7 µM

O=C(O)[C@H]1C2CCC(CC2)[C@@H]1Nc1nc(-c2c[nH]c3ncc(F)cc23)ncc1F [PIMODIVIR]
half-life [13]: 1.9 h | Cmax [14]: 2050 nM | AUC [15]: 13.4 µM·h | half-life at 1 µM [1]: > 2.42 h | AUC [16]: 1.36 µM·h | half-life at 1 µM [2]: > 2.42 h | half-life at 1 µM [3]: > 2.42 h | bioavailability [17]: 100% | Tmax [18]: 2.5 h | clearance [19]: 30.9 mL/min/kg | CC50 at 120 h [4]: 12 µM | Vd [20]: 7.1 L/kg
